This is an account of results in ChEMBL document CHEMBL1806444, “Synthesis of new chalcone derivatives bearing 2,4-thiazolidinedione and benzoic acid moieties as potential anti-bacterial agents” (2011).

What is called MIC is the lowest concentration that inhibits growth of the organism.

What all share (assay type): functional
Assay [1] concerns Escherichia coli. As to the kind of experiment: Antibacterial activity against 10^5 CFU/mL Escherichia coli 1682 assessed as inhibition of bacterial growth after 24 hrs by microtiter enzyme-linked immunosorbent assay. The conditions noted are these: Escherichia coli, 1682, 24 h.
Assay [2] concerns Escherichia coli. As to the kind of experiment: Antibacterial activity against 10^5 CFU/mL Escherichia coli 1356 assessed as inhibition of bacterial growth after 24 hrs by microtiter enzyme-linked immunosorbent assay. The conditions noted are these: Escherichia coli, 1356, 24 h.
The test system of assay [3] is Staphylococcus aureus. As to the kind of experiment: Antibacterial activity against 10^5 CFU/mL Staphylococcus aureus RN4220 assessed as inhibition of bacterial growth after 24 hrs by microtiter enzyme-linked immunosorbent assay. The conditions noted are these: RN4220, 24 h.
In assay [4] the test system is Staphylococcus aureus. As to the kind of experiment: Antibacterial activity against 10^5 CFU/mL Staphylococcus aureus KCTC 503 assessed as inhibition of bacterial growth after 24 hrs by microtiter enzyme-linked immunosorbent assay. The conditions noted are these: KCTC 503, 24 h.
Assay [5] relates to Staphylococcus aureus. The assay can be described thus: Antibacterial activity against 10^5 CFU/mL quinolone-resistant Staphylococcus aureus CCARM 3505 assessed as inhibition of bacterial growth after 24 hrs by microtiter enzyme-linked immunosorbent assay. As to conditions: CCARM 3505, 24 h. An outline of the steps:
(§1)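 Broth microdilution MIC. Bacteria grown to mid-log phase in Mueller-Hinton broth, diluted 1000-fold, and inoculated at 10⁵ CFU/mL in MHB, 0.2 mL/well in 96-well plates. Compounds dissolved in DMSO, final DMSO not exceeding 0.05%, in serial dilutions. Oxacillin and norfloxacin served as positive controls. MIC is the lowest concentration giving complete growth inhibition after 24 h at 37 °C.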

Assay [6] deals with Staphylococcus aureus. As to the kind of experiment: Antibacterial activity against 10^5 CFU/mL methicillin-resistant Staphylococcus aureus CCARM 3167 assessed as inhibition of bacterial growth after 24 hrs by microtiter enzyme-linked immunosorbent assay. The conditions noted are these: CCARM 3167, 24 h. The essentials:
as §1

Assay [7] has as its system Staphylococcus aureus. As to the kind of experiment: Antibacterial activity against 10^5 CFU/mL quinolone-resistant Staphylococcus aureus CCARM 3519 assessed as inhibition of bacterial growth after 24 hrs by microtiter enzyme-linked immunosorbent assay. The conditions noted are these: CCARM 3519, 24 h. The essentials: as §1
For assay [8], the system named is Staphylococcus aureus. As to the kind of experiment: Antibacterial activity against 10^5 CFU/mL methicillin-resistant Staphylococcus aureus CCARM 3506 assessed as inhibition of bacterial growth after 24 hrs by microtiter enzyme-linked immunosorbent assay. The conditions noted are these: CCARM 3506, 24 h. An outline of the steps: as §1

Molecules are shown by their SMILES. ≈ marks a conversion by molar mass, not a printed value.

As for `COC(=O)c1ccc(CN2C(=O)S/C(=C\c3ccc(/C=C/C(=O)c4cccc(O)c4)cc3)C2=O)cc1`, the minimal inhibitory concentration (MIC) in the assay on Escherichia coli [1], in the assay with Escherichia coli [2], with Staphylococcus aureus [3] and in the assay with Staphylococcus aureus [4] was over 64 µg/mL throughout.
On to `COC(=O)c1ccc(CN2C(=O)S/C(=C\c3ccc(/C=C/C(=O)c4ccc(Br)cc4)cc3)C2=O)cc1`, for which the MIC with Escherichia coli [1], with Escherichia coli [2], in the assay on Staphylococcus aureus [3] and in the assay with Staphylococcus aureus [4] was over 64 µg/mL each time.
Consider `Cc1onc(-c2ccccc2)c1C(=O)N[C@@H]1C(=O)N2[C@@H]1SC(C)(C)[C@@H]2C(=O)O` [OXACILLIN], for which the MIC is 1 µg/mL (≈ 2.49 µM) with Staphylococcus aureus [5]; over 64 µg/mL with Staphylococcus aureus [6]; 1 µg/mL (≈ 2.49 µM) in the assay on Staphylococcus aureus [7]; over 64 µg/mL with Escherichia coli [1]; over 64 µg/mL in the assay with Staphylococcus aureus [8]; over 64 µg/mL with Escherichia coli [2]. Besides, the MIC with Staphylococcus aureus [3] and in the assay on Staphylococcus aureus [4] was 1 µg/mL (≈ 2.49 µM) in each case.
Regarding `O=C(O)c1ccc(CN2C(=O)S/C(=C\c3ccc(/C=C/C(=O)c4ccccc4O)cc3)C2=O)cc1`, the MIC in the assay with Escherichia coli [1], with Escherichia coli [2], with Staphylococcus aureus [3] and in the assay with Staphylococcus aureus [4] was over 64 µg/mL throughout.
With `COc1ccc(C(=O)/C=C/c2ccc(/C=C3\SC(=O)N(Cc4ccc(C(=O)O)cc4)C3=O)cc2)cc1`, the MIC in the assay with Escherichia coli [1], in the assay on Escherichia coli [2], with Staphylococcus aureus [3] and in the assay on Staphylococcus aureus [4] was over 64 µg/mL throughout.
As to `O=C(O)c1ccc(CN2C(=O)S/C(=C\c3ccc(/C=C/C(=O)c4ccc(Br)cc4)cc3)C2=O)cc1`, the MIC with Escherichia coli [1], in the assay with Escherichia coli [2], in the assay on Staphylococcus aureus [3] and in the assay on Staphylococcus aureus [4] was over 64 µg/mL each time.
On to `COC(=O)c1ccc(CN2C(=O)S/C(=C\c3ccc(/C=C/C(=O)c4ccc(C)cc4C)cc3)C2=O)cc1`, for which the minimum inhibitory concentration (MIC) in the assay on Escherichia coli [1], with Escherichia coli [2], in the assay on Staphylococcus aureus [3] and with Staphylococcus aureus [4] was over 64 µg/mL each time.
Take `COC(=O)c1ccc(CN2C(=O)S/C(=C\c3ccc(/C=C/C(=O)c4ccc(Cl)cc4Cl)cc3)C2=O)cc1`: the MIC in the assay with Escherichia coli [1], in the assay on Escherichia coli [2], in the assay on Staphylococcus aureus [3] and in the assay on Staphylococcus aureus [4] was over 64 µg/mL throughout.
`COC(=O)c1ccc(CN2C(=O)S/C(=C\c3ccc(/C=C/C(=O)c4ccc(O)cc4)cc3)C2=O)cc1`: the MIC in the assay on Escherichia coli [1], in the assay with Escherichia coli [2], in the assay on Staphylococcus aureus [3] and in the assay on Staphylococcus aureus [4] was over 64 µg/mL each time.
Consider `O=C(O)c1ccc(CN2C(=O)S/C(=C\c3ccc(/C=C/C(=O)c4ccccc4F)cc3)C2=O)cc1`, for which the MIC with Escherichia coli [1], in the assay on Escherichia coli [2], in the assay with Staphylococcus aureus [3] and with Staphylococcus aureus [4] was over 64 µg/mL each time.
Regarding `COC(=O)c1ccc(CN2C(=O)S/C(=C\c3ccc(/C=C/C(=O)c4ccccc4O)cc3)C2=O)cc1`, the minimal inhibitory concentration (MIC) with Escherichia coli [1], in the assay on Escherichia coli [2], in the assay on Staphylococcus aureus [3] and in the assay on Staphylococcus aureus [4] was over 64 µg/mL throughout.
`COC(=O)c1ccc(CN2C(=O)S/C(=C\c3ccc(/C=C/C(=O)c4ccc(F)cc4)cc3)C2=O)cc1`: the MIC in the assay on Escherichia coli [1], in the assay with Escherichia coli [2], with Staphylococcus aureus [3] and with Staphylococcus aureus [4] was over 64 µg/mL in each case.
With `COC(=O)c1ccc(CN2C(=O)S/C(=C\c3ccc(/C=C/C(=O)c4cccc(OC)c4)cc3)C2=O)cc1`, the minimal inhibitory concentration (MIC) with Escherichia coli [1], in the assay with Escherichia coli [2], in the assay on Staphylococcus aureus [3] and in the assay on Staphylococcus aureus [4] was over 64 µg/mL each time.
For the molecule `COC(=O)c1ccc(CN2C(=O)S/C(=C\c3ccc(/C=C/C(=O)c4cccc(Br)c4)cc3)C2=O)cc1`, the minimum inhibitory concentration (MIC) with Escherichia coli [1], in the assay with Escherichia coli [2], in the assay with Staphylococcus aureus [3] and in the assay with Staphylococcus aureus [4] was over 64 µg/mL in each case.
As to `O=C(O)c1ccc(CN2C(=O)S/C(=C\c3ccc(/C=C/C(=O)c4ccc(F)cc4)cc3)C2=O)cc1`, the minimum inhibitory concentration (MIC) with Escherichia coli [1], with Escherichia coli [2], in the assay with Staphylococcus aureus [3] and in the assay on Staphylococcus aureus [4] was over 64 µg/mL each time.
Consider `O=C(O)c1ccc(CN2C(=O)S/C(=C\c3ccc(/C=C/C(=O)c4ccc5ccccc5c4)cc3)C2=O)cc1`, for which the minimum inhibitory concentration (MIC) with Escherichia coli [1], in the assay with Escherichia coli [2], in the assay with Staphylococcus aureus [3] and in the assay on Staphylococcus aureus [4] was over 64 µg/mL each time.
As to `O=C(O)c1ccc(CN2C(=O)S/C(=C\c3ccc(/C=C/C(=O)c4cccc(Cl)c4)cc3)C2=O)cc1`, the MIC with Escherichia coli [1], in the assay with Escherichia coli [2], in the assay on Staphylococcus aureus [3] and in the assay on Staphylococcus aureus [4] was over 64 µg/mL throughout.
Consider `COC(=O)c1ccc(CN2C(=O)S/C(=C\c3ccc(/C=C/C(=O)c4ccccc4OC)cc3)C2=O)cc1`, for which the minimum inhibitory concentration (MIC) in the assay with Escherichia coli [1], in the assay with Escherichia coli [2], in the assay with Staphylococcus aureus [3] and in the assay with Staphylococcus aureus [4] was over 64 µg/mL each time.
In the case of `O=C(O)c1ccc(CN2C(=O)S/C(=C\c3ccc(/C=C/C(=O)c4cccc(Br)c4)cc3)C2=O)cc1`, the MIC with Escherichia coli [1], with Escherichia coli [2], with Staphylococcus aureus [3] and in the assay with Staphylococcus aureus [4] was over 64 µg/mL throughout.
Turning to `COC(=O)c1ccc(CN2C(=O)S/C(=C\c3ccc(/C=C/C(=O)c4ccccc4Cl)cc3)C2=O)cc1`, the MIC with Escherichia coli [1], in the assay on Escherichia coli [2], in the assay with Staphylococcus aureus [3] and with Staphylococcus aureus [4] was over 64 µg/mL throughout.
For `COC(=O)c1ccc(CN2C(=O)S/C(=C\c3ccc(/C=C/C(=O)c4ccc(Cl)cc4)cc3)C2=O)cc1`, the MIC in the assay with Escherichia coli [1], in the assay with Escherichia coli [2], with Staphylococcus aureus [3] and in the assay with Staphylococcus aureus [4] was over 64 µg/mL in each case.
Take `COC(=O)c1ccc(CN2C(=O)S/C(=C\c3ccc(/C=C/C(=O)c4ccccc4)cc3)C2=O)cc1`: the minimal inhibitory concentration (MIC) in the assay on Escherichia coli [1], in the assay with Escherichia coli [2], in the assay on Staphylococcus aureus [3] and in the assay on Staphylococcus aureus [4] was over 64 µg/mL throughout.
Consider `COC(=O)c1ccc(CN2C(=O)S/C(=C\c3ccc(/C=C/C(=O)c4ccccc4Br)cc3)C2=O)cc1`, for which the MIC in the assay with Escherichia coli [1], in the assay with Escherichia coli [2], in the assay with Staphylococcus aureus [3] and in the assay on Staphylococcus aureus [4] was over 64 µg/mL in each case.
On to `COC(=O)c1ccc(CN2C(=O)S/C(=C\c3ccc(/C=C/C(=O)c4ccc(OC)cc4)cc3)C2=O)cc1`, for which the MIC with Escherichia coli [1], in the assay on Escherichia coli [2], in the assay on Staphylococcus aureus [3] and with Staphylococcus aureus [4] was over 64 µg/mL each time.
Consider `COc1cccc(C(=O)/C=C/c2ccc(/C=C3\SC(=O)N(Cc4ccc(C(=O)O)cc4)C3=O)cc2)c1`, for which the minimal inhibitory concentration (MIC) in the assay with Escherichia coli [1], in the assay on Escherichia coli [2], in the assay on Staphylococcus aureus [3] and in the assay with Staphylococcus aureus [4] was over 64 µg/mL in each case.
Turning to `Cc1ccc(C(=O)/C=C/c2ccc(/C=C3\SC(=O)N(Cc4ccc(C(=O)O)cc4)C3=O)cc2)cc1`, the minimal inhibitory concentration (MIC) in the assay on Escherichia coli [1], in the assay with Escherichia coli [2], with Staphylococcus aureus [3] and in the assay on Staphylococcus aureus [4] was over 64 µg/mL in each case.
As to `COC(=O)c1ccc(CN2C(=O)S/C(=C\c3ccc(/C=C/C(=O)c4ccc5ccccc5c4)cc3)C2=O)cc1`, the MIC with Escherichia coli [1], in the assay on Escherichia coli [2], in the assay with Staphylococcus aureus [3] and in the assay with Staphylococcus aureus [4] was over 64 µg/mL each time.
With `O=C(O)c1ccc(CN2C(=O)S/C(=C\c3ccc(/C=C/C(=O)c4ccc(Cl)cc4)cc3)C2=O)cc1`, the MIC in the assay on Escherichia coli [1], in the assay on Escherichia coli [2], in the assay with Staphylococcus aureus [3] and with Staphylococcus aureus [4] was over 64 µg/mL throughout.
With `COC(=O)c1ccc(CN2C(=O)S/C(=C\c3ccc(/C=C/C(=O)c4ccccc4F)cc3)C2=O)cc1`, the MIC in the assay on Escherichia coli [1], in the assay with Escherichia coli [2], in the assay with Staphylococcus aureus [3] and in the assay on Staphylococcus aureus [4] was over 64 µg/mL each time.
Regarding `Cc1ccc(C(=O)/C=C/c2ccc(/C=C3\SC(=O)N(Cc4ccc(C(=O)O)cc4)C3=O)cc2)c(C)c1`, the MIC in the assay with Escherichia coli [1], in the assay with Escherichia coli [2], in the assay on Staphylococcus aureus [3] and in the assay on Staphylococcus aureus [4] was over 64 µg/mL each time.
`COC(=O)c1ccc(CN2C(=O)S/C(=C\c3ccc(/C=C/C(=O)c4cccc(Cl)c4)cc3)C2=O)cc1`: the MIC in the assay with Escherichia coli [1], in the assay on Escherichia coli [2], in the assay with Staphylococcus aureus [3] and with Staphylococcus aureus [4] was over 64 µg/mL each time.
In the case of `O=C(O)c1ccc(CN2C(=O)S/C(=C\c3ccc(/C=C/C(=O)c4ccc(O)cc4)cc3)C2=O)cc1`, the MIC in the assay on Escherichia coli [1], in the assay on Escherichia coli [2], in the assay with Staphylococcus aureus [3] and in the assay with Staphylococcus aureus [4] was over 64 µg/mL each time.
`COC(=O)c1ccc(CN2C(=O)S/C(=C\c3ccc(/C=C/C(=O)c4ccc(C)cc4)cc3)C2=O)cc1`: the MIC in the assay with Escherichia coli [1], with Escherichia coli [2], in the assay on Staphylococcus aureus [3] and in the assay on Staphylococcus aureus [4] was over 64 µg/mL each time.
As for `O=C(O)c1ccc(CN2C(=O)S/C(=C\c3ccc(/C=C/C(=O)c4ccc(Cl)cc4Cl)cc3)C2=O)cc1`, the MIC with Escherichia coli [1], in the assay on Escherichia coli [2], in the assay on Staphylococcus aureus [3] and with Staphylococcus aureus [4] was over 64 µg/mL throughout.
